Two compounds from PubChem BioAssay AID588734 (Vanderbilt Specialized Chemistry Center, 2011) can be followed below.

Activity calls are given as the source filed them.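 How the source made its calls: active means compound moving the glutamate curve by at least twofold either way, or glutamate peak under 75% or over 125%; inactive means the rest.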

For the assay, the target named is Metabotropic glutamate receptor 4 (Rattus norvegicus) (UniProt P31423). Put plainly: rat mGlu4 allosteric modulation, glutamate curve shift, profiling panel, selectivity assay for mGlu5 PAM project, thallium flux, HEK/GIRK cells (AID 588734). Particulars: glutamate CRC shift, at 10 µM; Emax: measured here: glutamate max response with compound. In a few lines: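 System: HEK/GIRK cells with rat mGlu4; incubation: dye loading for 45 min at 37 °C; signal: thallium flux fluorescence slope; measure: glutamate EC50 ratio, untreated over compound-treated; benchmarks: compound-free glutamate curve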

As usually defined, the Emax is the size of the effect at its maximum, as opposed to the concentration needed.

Chain of Metabotropic glutamate receptor 4 (Rattus norvegicus) (P31423 whole entry, looked up): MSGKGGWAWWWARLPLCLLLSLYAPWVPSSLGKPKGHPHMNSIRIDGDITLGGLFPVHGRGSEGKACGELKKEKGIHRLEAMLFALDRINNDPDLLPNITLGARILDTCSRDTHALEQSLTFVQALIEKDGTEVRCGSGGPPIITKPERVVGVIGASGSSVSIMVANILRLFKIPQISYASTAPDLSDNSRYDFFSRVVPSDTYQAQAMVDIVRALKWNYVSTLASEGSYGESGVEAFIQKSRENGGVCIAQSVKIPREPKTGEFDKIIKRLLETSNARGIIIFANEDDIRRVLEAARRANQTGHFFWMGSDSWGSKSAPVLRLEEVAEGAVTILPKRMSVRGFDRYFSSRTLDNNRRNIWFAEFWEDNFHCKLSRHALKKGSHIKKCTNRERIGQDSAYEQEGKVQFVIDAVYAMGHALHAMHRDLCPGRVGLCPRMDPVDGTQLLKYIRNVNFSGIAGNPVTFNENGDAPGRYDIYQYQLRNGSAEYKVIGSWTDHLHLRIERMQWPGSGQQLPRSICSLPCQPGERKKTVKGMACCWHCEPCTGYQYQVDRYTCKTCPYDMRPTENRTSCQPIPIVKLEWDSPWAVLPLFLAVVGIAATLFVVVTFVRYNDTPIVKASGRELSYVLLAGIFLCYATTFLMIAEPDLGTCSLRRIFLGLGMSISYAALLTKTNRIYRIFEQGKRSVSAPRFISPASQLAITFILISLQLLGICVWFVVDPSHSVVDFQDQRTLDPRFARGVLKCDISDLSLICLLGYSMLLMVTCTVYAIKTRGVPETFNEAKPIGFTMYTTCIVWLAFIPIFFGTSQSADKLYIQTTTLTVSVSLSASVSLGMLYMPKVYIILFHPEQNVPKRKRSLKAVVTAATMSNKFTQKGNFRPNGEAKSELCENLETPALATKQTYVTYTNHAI

Regarding `CC1(NC(=O)c2ccc(C#Cc3cccc(F)c3)cn2)COC1`, the Emax worked out at 93% and the fold shift is 1 (inactive).

For `C[C@@H](NC(=O)c1ccc(C#Cc2cccc(F)c2)cn1)C(C)(C)O`, the Emax amounted to 90% and the fold shift is 0.88 (inactive).
